pIC50: −log10 of the molar value. The source made the active and inactive calls. The rule behind the calls is not given here.
Tests used:
[1] = biological target: T1, DNA (cytosine-5)-methyltransferase 1 (Homo sapiens, UniProt P26358); assay: Inhibition of human recombinant DNMT1 expressed in Sf9 cells assessed as remaining activity at 2 mM after 3 hrs by scintillation counting in presence of [3H]S-adenosyl methionine
Outline: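 Single-point screen at 2 mM (compounds in DMSO, DMSO control) against 500 nM Sf9-expressed human DNMT1, hemimethylated oligo 0.4 μM, 0.7 μM [3H]AdoMet, pH 7.5 Tris buffer, 37 °C for 3 h; filter-bound tritium counted. Relative enzyme activity (% of control) as mean of three measurements with SD; inhibition >20% scored positive.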

[2] = biological target: T1, DNA (cytosine-5)-methyltransferase 1; assay: Inhibition of human recombinant DNMT1 expressed in Sf9 cells assessed as incorporation of [3H]S-adenosyl methionine into hemimethylated oligonucleotide substrate after 3 hrs by scintillation counting
HCT-116 [3] = assay: Antiproliferative activity against human HCT116 cells assessed as growth inhibition by measuring proliferation rate after 72 hrs by trypan blue staining; format: functional, cell-based
Outline: (§1)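 HCT116 colon carcinoma cells incubated 72 h with test compound at 300, 500 and 750 μM, azacytidine 1 μM as positive control, DMSO alone as control.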

HCT-116 [4] = assay: Antiproliferative activity against human HCT116 cells assessed as growth inhibition by measuring doubling time after 72 hrs by trypan blue staining; format: functional, cell-based; outline: as §1
[5] = biological target: T1, DNA (cytosine-5)-methyltransferase 1; assay: Competitive inhibition of human recombinant DNMT1 expressed in Sf9 cells using [3H]S-adenosyl methionine as substrate at 150 uM after 1 hr by scintillation counting
Outline: (§2)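 Mode-of-inhibition assay: standard DNMT1 filter assay (500 nM enzyme) modified with inhibitor fixed at 150 μM and 1 h at 37 °C; either [3H]SAM or the oligo substrate concentration increased while the other held. Activity with inhibitor under standard conditions set as 100% inhibition; curves interpreted by the Lai and Wu model.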

HCT-116 [6] = assay: Antiproliferative activity against human HCT116 cells after 72 hrs by trypan blue staining; format: functional; conditions: HCT-116, 72 h; outline: as §1
[7] = biological target: T1, DNA (cytosine-5)-methyltransferase 1; assay: Selectivity ratio of IC50 for procaine to compound for human recombinant DNMT1 expressed in Sf9 cells assessed as incorporation of [3H]S-adenosyl methionine into hemimethylated oligonucleotide substrate after 3 hrs by scintillation counting
[8] = biological target: T1, DNA (cytosine-5)-methyltransferase 1; assay: Non-competitive inhibition of human recombinant DNMT1 expressed in Sf9 cells using oligonucleotide as substrate after 1 hr by scintillation counting; outline: as §2

T1 sequence (P26358 whole entry): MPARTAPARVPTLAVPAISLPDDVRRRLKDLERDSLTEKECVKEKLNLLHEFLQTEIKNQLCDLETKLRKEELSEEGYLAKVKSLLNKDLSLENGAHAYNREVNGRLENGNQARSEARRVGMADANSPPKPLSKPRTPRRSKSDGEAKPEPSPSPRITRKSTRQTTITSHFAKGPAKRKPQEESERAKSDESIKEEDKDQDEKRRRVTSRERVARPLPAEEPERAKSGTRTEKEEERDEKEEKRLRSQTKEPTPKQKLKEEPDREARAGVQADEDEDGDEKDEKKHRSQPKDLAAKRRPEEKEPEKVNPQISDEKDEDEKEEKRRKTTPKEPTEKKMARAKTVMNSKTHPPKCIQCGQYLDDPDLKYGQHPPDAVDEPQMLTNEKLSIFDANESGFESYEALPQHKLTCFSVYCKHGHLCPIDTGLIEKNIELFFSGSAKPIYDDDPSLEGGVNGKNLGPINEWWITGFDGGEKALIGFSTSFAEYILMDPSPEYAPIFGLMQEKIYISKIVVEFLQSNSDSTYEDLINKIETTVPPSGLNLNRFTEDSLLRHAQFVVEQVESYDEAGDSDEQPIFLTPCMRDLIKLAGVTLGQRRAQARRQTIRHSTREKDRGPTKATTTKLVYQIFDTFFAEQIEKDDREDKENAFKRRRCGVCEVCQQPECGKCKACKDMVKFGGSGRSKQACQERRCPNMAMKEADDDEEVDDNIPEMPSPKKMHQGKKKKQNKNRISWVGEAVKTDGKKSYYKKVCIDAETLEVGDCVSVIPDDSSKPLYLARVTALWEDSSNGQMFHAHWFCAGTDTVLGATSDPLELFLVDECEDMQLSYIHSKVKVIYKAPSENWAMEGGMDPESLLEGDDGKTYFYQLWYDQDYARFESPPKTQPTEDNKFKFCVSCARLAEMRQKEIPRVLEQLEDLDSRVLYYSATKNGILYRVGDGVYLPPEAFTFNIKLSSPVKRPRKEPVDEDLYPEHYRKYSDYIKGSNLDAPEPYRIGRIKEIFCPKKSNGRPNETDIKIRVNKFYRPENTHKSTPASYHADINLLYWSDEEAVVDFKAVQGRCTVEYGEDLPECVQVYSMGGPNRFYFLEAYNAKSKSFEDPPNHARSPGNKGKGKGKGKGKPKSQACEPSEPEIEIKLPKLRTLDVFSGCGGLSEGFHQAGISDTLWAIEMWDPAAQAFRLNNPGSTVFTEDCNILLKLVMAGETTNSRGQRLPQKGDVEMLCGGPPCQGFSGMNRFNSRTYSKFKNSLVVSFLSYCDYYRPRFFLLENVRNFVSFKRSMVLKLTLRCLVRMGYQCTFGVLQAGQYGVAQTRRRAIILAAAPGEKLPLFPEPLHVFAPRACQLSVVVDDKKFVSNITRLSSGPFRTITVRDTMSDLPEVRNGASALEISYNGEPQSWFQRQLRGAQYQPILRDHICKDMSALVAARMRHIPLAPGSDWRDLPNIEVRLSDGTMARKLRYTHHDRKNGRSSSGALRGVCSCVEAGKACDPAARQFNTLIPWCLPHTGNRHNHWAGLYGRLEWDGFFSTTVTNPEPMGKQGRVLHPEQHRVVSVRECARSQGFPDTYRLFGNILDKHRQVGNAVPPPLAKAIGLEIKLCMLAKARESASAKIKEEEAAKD

Compound	Activity [1]	other results
O=C(O)[C@H](Cc1c[nH]c2ccccc12)N1C(=O)c2ccccc2C1=O	inactive	
CN1CC2ON=C(c3ccc(N)cc3)C2C1 (configuration not stated)	5.1%	pIC50 [2]: 3.24
COc1ccc(CC2=NOC3CN(C)CC23)cc1 (configuration not stated)	1.7%	pIC50 [2]: 2.95
CCN(CC)CCOC(=O)c1ccc(N)cc1	inactive	
CN1CC2ON=C(c3ccc([N+](=O)[O-])cc3)C2C1 (configuration not stated)	34.9%	
COc1ccc(CC2=NOC(CN(C)C)C2)cc1 (configuration not stated)	inactive	
Cc1ccc(S(=O)(=O)Oc2ccc(C3=NOC4CN(C)CC34)cc2)cc1 (configuration not stated)	18.6%	
CN(C)CC1CC(c2ccc(C(=O)O)cc2)=NO1 (configuration not stated)	23%	
CN(C)CC1CC(c2ccccc2)=NO1 (configuration not stated)	inactive	
CN1CC2ON=C(c3ccccc3)C2C1 (configuration not stated)	inactive	
COc1ccc(C2=NOC(CN(C)C)C2)cc1 (configuration not stated)	3.3%	
O=[N+]([O-])c1ccc(C2=NC[C@H](CN3CCCC3)O2)cc1		growth inhibition (GI) (HCT-116 [3]): inactive; growth inhibition (GI) (HCT-116 [4]): inactive
Cc1ccc(S(=O)(=O)Oc2ccc(C3=NOC(CN(C)C)C3)cc2)cc1 (configuration not stated)	90.6%	
CN1CC2ON=C(c3ccc(O)cc3)C2C1 (configuration not stated)	inactive	
CN(C)CC1CC(Cc2ccc([N+](=O)[O-])cc2)=NO1 (configuration not stated)	14.8%	pIC50 [2]: 2.80
CN1CC2ON=C(Cc3ccccc3)C2C1 (configuration not stated)	84%	
CN(C)CC1CC(Cc2ccccc2)=NO1 (configuration not stated)	17.1%	
CN1CC2ON=C(c3ccc(C(=O)O)cc3)C2C1 (configuration not stated)	inactive	
COc1ccc(C2=NOC3CN(C)CC23)cc1 (configuration not stated)	95.6%	
CN1CC2ON=C(Cc3ccc([N+](=O)[O-])cc3)C2C1 (configuration not stated)	3.8%	pIC50 [2]: 3.51
CN(C)CC1CC(c2ccc(N)cc2)=NO1 (configuration not stated)	20.2%	pIC50 [2]: 3.57
Nc1ncnc2c1ncn2[C@@H]1O[C@H](CSCC[C@H](N)C(=O)O)[C@@H](O)[C@H]1O	0.5%	
CN1CC2ON=C(Cc3ccc(N)cc3)C2C1 (configuration not stated)	3.3%	
CN(C)CC1CC(c2ccc([N+](=O)[O-])cc2)=NO1 (configuration not stated)	0.3%	inhibition [5]: Active; GI50 (HCT-116 [6]): 360 µM; Ratio IC50 [7]: 10; pIC50 [2]: 3.82; inhibition [8]: Active
CN(C)CC1CC(Cc2ccc(N)cc2)=NO1 (configuration not stated)	28.3%	
CN(C)CC1CC(c2ccc(O)cc2)=NO1 (configuration not stated)	88%	

Source: ChEMBL document CHEMBL1914404, “Synthesis and biochemical evaluation of δ(2)-isoxazoline derivatives as DNA methyltransferase 1 inhibitors” (J Med Chem, 2011)
